Activity calls are given as the source filed them. The calls are words filed in the database; no cut-off is given here.
Assays:
[1] = Aqueous solubility of the compound in 0.1% DMSO; format: physicochemical; details: buffer
BXPC-3 [2] = assay: Cytotoxicity against S100P expressing human BXPC-3 cells assessed as reduction in cell viability at 10 uM measured after 24 hrs by MTS assay; format: functional, cell-based
In short: (§1)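 1 × 10^5 BxPC-3 (RPMI-1640) or Panc-1 (DMEM high glucose) cells, in medium with 10% FBS, were allowed to adhere for 24 h, then given 10 μM compound. MTS absorbance was read at 492 nm every 24 h. Background was subtracted and values normalized to untreated cells. n = 3 separate experiments.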

Homo sapiens = species on record: Homo sapiens; assay: Inhibition of human recombinant S100P/RAGE interaction incubated for 1 hr and measured by ELISA based binding assay
In short: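 His-tagged human S100P, expressed in E. coli BL21 and Ni-NTA purified, was coated at 2 μM in PBS pH 7.4 with 1 mM CaCl2, 10 μM ZnCl2 and 0.5 mM MgCl2 overnight at 37 °C, then blocked with 1% BSA for 2 h. Wells got increasing compound concentrations in triplicate, then human RAGE-Fc for 1 h at 37 °C, anti-human HRP for 1 h, and TMB for 20 min. Read at 450 nm, normalized to S100P+RAGE-Fc; IC50 estimated.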

BXPC-3 [3] = assay: Antiinvasive activity in S100P expressing human BXPC-3 cells assessed as inhibition of cell invasion at 10 uM incubated for 48 hrs by transwell invasion assay; format: functional, cell-based
In short: (§2)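 Matrigel-coated Transwell (PET membrane, 8 μm pores). BxPC-3 (RPMI-1640) or Panc-1 (DMEM) cells were seeded at 2 × 10^5 cells/mL in serum-free medium in the upper chamber, with 10% FBS below as chemoattractant. Cells were given 10 μM compound (0.1% DMSO final) for 48 h at 37 °C, 5% CO2. Invaded cells were Diff-Quik stained and counted in five ×100 fields. Three independent experiments.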

PANC-1 [4] = assay: Antiinvasive activity in human PANC-1 cells assessed as inhibition of cell invasion at 10 uM incubated for 48 hrs by transwell invasion assay; format: functional, cell-based; in short: as §2
PANC-1 [5] = assay: Cytotoxicity against human PANC-1 cells assessed as LDH release at 10 uM measured after 24 hrs by LDH assay; format: functional, cell-based
In short: (§3)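 1 × 10^5 BxPC-3 (RPMI-1640) or Panc-1 (DMEM high glucose) cells were allowed to adhere for 24 h, then given 10 μM compound. Membrane integrity was measured by LDH release (CytoTox-ONE) every 24 h for up to 3 days, with background OD subtracted.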

BXPC-3 [6] = assay: Cytotoxicity against S100P expressing human BXPC-3 cells assessed as LDH release at 10 uM measured after 24 hrs by LDH assay; format: functional, cell-based; in short: as §3
[7] = Aqueous solubility of the compound in 1% DMSO; format: physicochemical; details: buffer
PANC-1 [8] = assay: Cytotoxicity against human PANC-1 cells assessed as reduction in cell viability at 10 uM measured after 24 hrs by MTS assay; format: functional, cell-based; in short: as §1
BXPC-3 [9] = assay: Antiinvasive activity in S100P expressing human BXPC-3 cells assessed as inhibition of cell invasion at 100 to 200 uM incubated for 48 hrs by transwell invasion assay; details: dose 100-200 µM
PANC-1 [10] = assay: Antiinvasive activity in human PANC-1 cells assessed as inhibition of cell invasion at 100 to 200 uM incubated for 48 hrs by transwell invasion assay; details: dose 100-200 µM

SMILES | solubility [1] | Activity (BXPC-3 [2]) | INH (Homo sapiens) [nM] | Activity (BXPC-3 [3]) | Activity (PANC-1 [4]) | Activity (PANC-1 [5]) | Activity (BXPC-3 [6]) | solubility [7] | Activity (PANC-1 [8]) | Activity (BXPC-3 [9]) | Activity (PANC-1 [10])
O=C1C2C3c4ccccc4C(c4ccccc43)C2C(=O)N1c1cccc(F)c1 (centres undefined) | Soluble | inactive | 10 | Active | inactive | inactive | inactive | Soluble | inactive | – | –
Cc1ccc(-c2ccc(=O)n(CC(=O)Nc3ccc(-n4cnnn4)cc3)n2)cc1 | – | inactive | – | Active | inactive | inactive | inactive | – | inactive | – | –
O=C(O)c1cc(=O)c2c(OCC(O)COc3cccc4oc(C(=O)O)cc(=O)c34)cccc2o1 | – | inactive | – | inactive | inactive | inactive | inactive | – | inactive | Active | Active
O=C(O)c1cccc(N2C(=O)C3C4c5ccccc5C([N+](=O)[O-])(c5ccccc54)C3C2=O)c1 (centres undefined) | – | inactive | 10 | Active | inactive | inactive | inactive | – | inactive | – | –
O=C(O)c1ccc(N2C(=O)C3C4c5ccccc5C([N+](=O)[O-])(c5ccccc54)C3C2=O)cc1 (centres undefined) | Soluble | inactive | < 10 | Active | inactive | inactive | inactive | Soluble | inactive | – | –
COc1ccc(/C=C2/C(=O)NC(=O)N(c3ccc(Cl)c(Cl)c3)C2=O)cc1C(=O)O | – | inactive | – | Active | inactive | inactive | inactive | – | inactive | – | –
O=C1C2C3c4ccccc4C(c4ccccc43)C2C(=O)N1c1ccc(F)cc1 (centres undefined) | Soluble | inactive | 10 | Active | inactive | inactive | inactive | Soluble | inactive | – | –
O=C(Cc1cc(O)n[nH]1)N/N=C/c1c(Cl)cccc1Cl | – | inactive | – | Active | inactive | inactive | inactive | – | inactive | – | –
O=C1C2C3c4ccccc4C([N+](=O)[O-])(c4ccccc43)C2C(=O)N1c1cccc(F)c1 (centres undefined) | Soluble | inactive | 100 | Active | inactive | inactive | inactive | Soluble | inactive | – | –
N#CCCn1cc(C(=O)Nc2ccc(C(=O)O)cc2)c(-c2ccccc2)n1 | – | inactive | – | Active | inactive | inactive | inactive | – | inactive | – | –
O=C1C2C3c4ccccc4C(c4ccccc43)C2C(=O)N1c1ccccc1 (centres undefined) | Soluble | inactive | 10 | Active | inactive | inactive | inactive | Soluble | inactive | – | –
